Test results taken from ChEMBL document CHEMBL2407017, “Pyrazolo[3,4-d]pyrimidine Prodrugs: Strategic Optimization of the Aqueous Solubility of Dual Src/Abl Inhibitors” (ACS Med Chem Lett, 2013).
In brackets after ≈: the same amount, converted by molar mass. Activity calls are given as the source filed them. The rule behind the calls is not given here.

What was measured:
cells [1] = details: Mus musculus, 32D, 48 h
[2] = Half life in water at 500 uM by HPLC analysis; format: physicochemical
Method in brief: (§1)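 Compounds dissolved at 500 μM in methanol, water, or PBS (12.5 μM, pH 7.4). Mean of at least two experiments.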

[3] = biological target: Proto-oncogene tyrosine-protein kinase Src (Mus musculus) (UniProt P05480); experiment: Inhibition of c-SRC phosphorylation at Y416 in mouse 32D cells expressing BCR/ABL fusion protein p210 at 1 uM by Western blotting analysis; format: cell-based
Method in brief: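 32D cells treated with 1 μM compound. Phosphorylated (active) c-Src and c-Abl detected by Western blot with β-actin as loading control. Dasatinib used as reference dual inhibitor.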

[4] = biological target: Tyrosine-protein kinase ABL1 (Homo sapiens) (UniProt P00519); experiment: Inhibition of recombinant wild type c-ABL (unknown origin) at 100 uM after 5 mins by scintillation counting analysis in presence of [gamma32P]ATP
[5] = Half life in methanol at 500 uM by HPLC analysis; format: physicochemical
Method in brief: as §1

[6] = Metabolic stability in human liver microsomes assessed as compound remaining at 50 uM after 60 mins by UV/LC/MS analysis; format: ADME, Microsome; details: read-out: Stability
Method in brief: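 Human pooled liver microsomes, incubated at 37 °C for 1 h to simulate phase I metabolism. Parent drug and metabolites are then quantified by LC–MS. Stability is given as the percentage of unmodified drug remaining.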

[7] = Apparent permeability of the compound after 5 hrs by PAMPA; format: ADME; details: for Papp at 5 h: PAMPA
[8] = Apparent permeability of the compound assessed as membrane retention after 5 hrs by PAMPA; format: ADME
Method in brief: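 PAMPA passive permeability measured as Papp (10⁻⁶ cm s⁻¹). Membrane retention is the percentage of compound that fails to reach the acceptor compartment. Mean of at least two experiments.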

[9] = Half life in human plasma at 1 mM by HPLC analysis; format: ADME, cell-free
Method in brief: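 Incubated at 37 °C in pooled human plasma. Loss of substrate and formation of parent drug followed by HPLC. Mean of at least two experiments.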

[10] = biological target: Proto-oncogene tyrosine-protein kinase Src (Homo sapiens) (UniProt P12931); experiment: Inhibition of recombinant c-SRC (unknown origin) at 100 uM after 5 mins by scintillation counting analysis in presence of [gamma32P]ATP
cells [11] = details: Mus musculus, 32D, 48 h; remark: listed apart in the source
[12] = Half life in phosphate buffer at 500 uM at pH 7.4 by HPLC analysis; format: physicochemical
Method in brief: as §1

[13] = Thermodynamic solubility of the compound in water at 1 mg after 24 hrs by UV/LC-MS analysis; format: physicochemical; details: read-out: Therm_solubility
Method in brief: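 Aqueous solubility: compound concentration measured by UV/LC−MS after filtration through a 0.45 μm nylon filter. Mean of at least two experiments.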

Proto-oncogene tyrosine-protein kinase Src (Mus musculus), sequence (P05480 2-535 limits assumed): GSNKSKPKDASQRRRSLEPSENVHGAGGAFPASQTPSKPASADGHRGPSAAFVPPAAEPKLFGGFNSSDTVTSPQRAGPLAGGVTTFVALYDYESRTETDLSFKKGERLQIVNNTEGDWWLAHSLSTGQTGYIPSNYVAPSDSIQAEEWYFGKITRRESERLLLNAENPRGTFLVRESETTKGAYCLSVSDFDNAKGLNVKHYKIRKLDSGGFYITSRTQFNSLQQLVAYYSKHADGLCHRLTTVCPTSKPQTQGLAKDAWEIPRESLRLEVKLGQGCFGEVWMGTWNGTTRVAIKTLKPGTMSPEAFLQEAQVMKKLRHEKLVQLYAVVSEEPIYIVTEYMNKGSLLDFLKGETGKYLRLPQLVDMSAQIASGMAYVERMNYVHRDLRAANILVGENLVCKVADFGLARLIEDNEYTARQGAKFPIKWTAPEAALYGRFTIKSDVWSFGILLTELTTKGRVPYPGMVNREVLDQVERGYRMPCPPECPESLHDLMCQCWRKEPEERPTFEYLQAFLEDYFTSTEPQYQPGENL
Proto-oncogene tyrosine-protein kinase Src (Homo sapiens), sequence (P12931 2-536 limits assumed): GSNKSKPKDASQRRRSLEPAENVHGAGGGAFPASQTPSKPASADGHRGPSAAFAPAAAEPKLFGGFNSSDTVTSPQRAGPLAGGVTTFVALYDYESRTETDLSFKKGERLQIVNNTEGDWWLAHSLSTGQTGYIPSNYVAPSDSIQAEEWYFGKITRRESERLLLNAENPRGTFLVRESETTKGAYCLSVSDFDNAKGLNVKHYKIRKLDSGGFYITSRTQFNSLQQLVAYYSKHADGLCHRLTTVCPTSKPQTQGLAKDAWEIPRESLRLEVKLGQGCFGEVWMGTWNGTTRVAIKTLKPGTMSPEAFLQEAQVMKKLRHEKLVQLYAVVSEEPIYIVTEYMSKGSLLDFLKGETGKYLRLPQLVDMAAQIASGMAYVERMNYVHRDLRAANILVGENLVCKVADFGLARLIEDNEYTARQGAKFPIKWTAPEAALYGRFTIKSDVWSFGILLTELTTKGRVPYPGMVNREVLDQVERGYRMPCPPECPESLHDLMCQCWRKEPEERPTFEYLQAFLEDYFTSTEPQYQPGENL
Tyrosine-protein kinase ABL1 (Homo sapiens), sequence (P00519 whole entry): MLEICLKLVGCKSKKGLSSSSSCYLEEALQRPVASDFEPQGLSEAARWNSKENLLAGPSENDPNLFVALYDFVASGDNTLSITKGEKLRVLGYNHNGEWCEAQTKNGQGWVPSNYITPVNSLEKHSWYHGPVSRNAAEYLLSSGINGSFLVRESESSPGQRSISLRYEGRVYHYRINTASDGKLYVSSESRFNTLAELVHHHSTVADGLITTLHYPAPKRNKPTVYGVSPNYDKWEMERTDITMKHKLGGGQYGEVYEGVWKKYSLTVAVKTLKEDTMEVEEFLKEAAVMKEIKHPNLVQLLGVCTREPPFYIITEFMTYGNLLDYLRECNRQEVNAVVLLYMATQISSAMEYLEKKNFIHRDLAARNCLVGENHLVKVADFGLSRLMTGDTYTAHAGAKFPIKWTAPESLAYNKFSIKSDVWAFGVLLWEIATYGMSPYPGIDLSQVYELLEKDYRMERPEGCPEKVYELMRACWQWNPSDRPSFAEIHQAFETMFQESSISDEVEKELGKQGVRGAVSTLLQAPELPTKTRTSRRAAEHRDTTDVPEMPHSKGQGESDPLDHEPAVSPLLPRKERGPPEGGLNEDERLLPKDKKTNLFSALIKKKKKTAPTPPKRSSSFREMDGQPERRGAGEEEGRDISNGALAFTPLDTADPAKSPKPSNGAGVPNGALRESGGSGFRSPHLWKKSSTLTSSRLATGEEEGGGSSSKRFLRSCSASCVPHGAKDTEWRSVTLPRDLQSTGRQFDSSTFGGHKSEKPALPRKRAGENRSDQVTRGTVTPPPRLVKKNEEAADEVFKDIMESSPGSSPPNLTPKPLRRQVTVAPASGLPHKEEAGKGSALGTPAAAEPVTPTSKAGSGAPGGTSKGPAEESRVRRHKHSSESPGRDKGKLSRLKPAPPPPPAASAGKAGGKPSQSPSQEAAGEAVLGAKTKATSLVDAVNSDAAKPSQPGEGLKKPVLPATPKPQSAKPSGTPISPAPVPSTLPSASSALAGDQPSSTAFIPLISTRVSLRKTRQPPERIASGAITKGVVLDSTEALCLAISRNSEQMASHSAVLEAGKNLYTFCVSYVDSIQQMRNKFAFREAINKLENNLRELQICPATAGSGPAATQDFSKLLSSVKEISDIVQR

SMILES | IC50 (cells [1]) [µM] | half-life at 500 µM [2] [h] | Inhibition of c-SRC Y416 phosphorylation (qualitative) [3] | inhibition [4] | half-life at 500 µM [5] [h] | remaining at 1 h, 50 µM [6] [%] | Papp ([7]; pampa, 5 h) [×10⁻⁶ cm/s] | R% [8] [%] | half-life at 1000 µM [9] [h] | inhibition [10] | IC50 (cells [11]) [µM] | half-life at 500 µM [12] [h] | solubility thermodynamic at 24 h [13] [µg/mL] | Papp at 5 h [7] [×10⁻⁶ cm/s]
CSc1nc(N(C(=O)OCCN2CCN(C)CC2)c2cccc(Br)c2)c2cnn(CC(C)c3ccccc3)c2n1 (stereo not given) | 2.8 | > 48 | Active | inactive | > 48 | 99.9 | 2.11 | 67.3 | 3.22 | inactive | 2.6 | > 48 |  | 
CCCCN(C(=O)OCCN1CCN(C)CC1)c1nc(SCC)nc2c1cnn2CC(Cl)c1ccccc1 (stereo not given) | 1.2 | 0.5 | Active | inactive | 2.08 |  |  |  | 0.467 | inactive | 2.4 | 1.05 |  | 
CSc1nc(Nc2cccc(Br)c2)c2cnn(CC(C)c3ccccc3)c2n1 (stereo not given) | 6.2 |  | Active |  |  | 95.1 |  | 80.4 |  |  | 5.8 |  | 0.01 (≈ 0.022 µM) | 0.01
CCCCNc1nc(SCC)nc2c1cnn2CC(Cl)c1ccccc1 (stereo not given) | 3.5 |  | Active |  |  | 91.5 |  | 44.9 |  |  | 6.7 |  | 0.05 (≈ 0.128 µM) | 5.99
